Drawing on ChEMBL document CHEMBL1138901, “Design, synthesis, and biological evaluation of the combinatorial library with a new spirodiketopiperazine scaffold. Discovery of novel potent and selective low-molecular-weight CCR5 antagonists” (J Med Chem, 2006), this text covers IC50 and Activity for 15 compounds.

In test [1] the target is T1, C-C chemokine receptor type 5 (Homo sapiens, UniProt P51681). The test is described as follows: Antagonist activity against human recombinant CCR5 expressed in CHO cells assessed as inhibition of human MIP-1-alpha-stimulated calcium mobilization. It counts as functional, cell-based. The method, boiled down: (§1)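 Human chemokine receptor-overexpressing CHO cells were stimulated with the matching human endogenous ligand, and calcium mobilization was read out. Library members were tested at 30 µM. Crude products were dissolved in DMSO as 10 mM stocks and used without further purification.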
(In general: Calcium flux is commonly read through the fluorescence of an indicator in the cells.)

The target of test [2] is T2, C-C chemokine receptor type 2 (Homo sapiens, UniProt P41597). The test is described as follows: Antagonist activity against human recombinant CCR2 expressed in CHO cells assessed as inhibition of human MCP1-stimulated calcium mobilization. It counts as functional, cell-based. The method, boiled down: as §1
For test [3], the target named is C-C chemokine receptor type 4 (Homo sapiens, UniProt P51679). In words: Antagonist activity against human recombinant CCR4 expressed in CHO cells assessed as inhibition of human […]-stimulated calcium mobilization. It counts as functional, cell-based. The method, boiled down: as §1
Test [4] addresses T3, C-X-C chemokine receptor type 4 (Homo sapiens, UniProt P61073). In words: Antagonist activity against human recombinant CXCR4 expressed in CHO cells assessed as inhibition of human SDF1-alpha-stimulated calcium mobilization. It counts as functional, cell-based. The method, boiled down:
as §1

In test [5] the target is T1, C-C chemokine receptor type 5. The test is described as follows: Inhibition of radio-isotope labeled MIP1-alpha binding to human recombinant CCR5.
For test [6], the target named is T2, C-C chemokine receptor type 2. In words: Inhibition of radio-isotope labeled MCP1 binding to human recombinant CCR2.
Test [7] addresses T3, C-X-C chemokine receptor type 4. In words: Inhibition of radio-isotope labeled SDF1-alpha binding to human recombinant CXCR4.
For test [8], the system named is Human immunodeficiency virus 1. The test is described as follows: Antiviral activity against T cell tropic HIV1 X4. It counts as functional, organism-based.
In test [9] the target is Muscarinic acetylcholine receptor M3 (Homo sapiens, UniProt P20309). In words: Binding affinity to muscarinic M3 receptor.
For test [10], the target named is Sigma non-opioid intracellular receptor 1 (Homo sapiens, UniProt Q99720). The test is described as follows: Binding affinity to sigma receptor.

The source made the active and inactive calls. No cut-off for these calls is given here.

T2 sequence (P41597 whole entry): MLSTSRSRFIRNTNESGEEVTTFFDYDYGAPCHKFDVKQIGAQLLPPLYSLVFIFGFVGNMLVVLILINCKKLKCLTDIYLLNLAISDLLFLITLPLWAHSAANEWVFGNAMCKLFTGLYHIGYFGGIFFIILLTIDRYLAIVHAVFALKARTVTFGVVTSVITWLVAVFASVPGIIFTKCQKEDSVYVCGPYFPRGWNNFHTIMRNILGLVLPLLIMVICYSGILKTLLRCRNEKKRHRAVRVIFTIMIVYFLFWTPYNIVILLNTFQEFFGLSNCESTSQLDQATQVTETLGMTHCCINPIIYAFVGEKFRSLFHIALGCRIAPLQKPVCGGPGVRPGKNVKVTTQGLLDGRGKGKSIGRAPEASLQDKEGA
C-C chemokine receptor type 4, sequence (P51679 whole entry, looked up): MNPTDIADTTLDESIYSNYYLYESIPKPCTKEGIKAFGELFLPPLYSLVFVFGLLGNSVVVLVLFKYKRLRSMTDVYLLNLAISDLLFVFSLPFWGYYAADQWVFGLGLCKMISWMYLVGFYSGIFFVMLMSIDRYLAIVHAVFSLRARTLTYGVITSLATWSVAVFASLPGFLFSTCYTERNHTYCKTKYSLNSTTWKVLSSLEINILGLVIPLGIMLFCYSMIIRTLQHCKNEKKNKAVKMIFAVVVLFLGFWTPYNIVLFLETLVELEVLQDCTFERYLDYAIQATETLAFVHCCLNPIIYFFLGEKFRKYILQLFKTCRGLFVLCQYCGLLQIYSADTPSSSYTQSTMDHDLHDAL
T1 sequence (P51681 whole entry): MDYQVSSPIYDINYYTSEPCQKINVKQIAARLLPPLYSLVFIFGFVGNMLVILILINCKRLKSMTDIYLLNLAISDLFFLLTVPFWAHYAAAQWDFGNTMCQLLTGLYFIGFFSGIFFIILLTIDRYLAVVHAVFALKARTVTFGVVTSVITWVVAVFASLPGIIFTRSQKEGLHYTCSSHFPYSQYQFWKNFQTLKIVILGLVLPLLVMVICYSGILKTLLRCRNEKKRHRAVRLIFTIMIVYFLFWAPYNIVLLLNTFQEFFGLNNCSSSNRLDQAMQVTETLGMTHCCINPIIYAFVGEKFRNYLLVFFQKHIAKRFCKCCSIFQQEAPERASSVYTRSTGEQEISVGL
T3 sequence (P61073 whole entry): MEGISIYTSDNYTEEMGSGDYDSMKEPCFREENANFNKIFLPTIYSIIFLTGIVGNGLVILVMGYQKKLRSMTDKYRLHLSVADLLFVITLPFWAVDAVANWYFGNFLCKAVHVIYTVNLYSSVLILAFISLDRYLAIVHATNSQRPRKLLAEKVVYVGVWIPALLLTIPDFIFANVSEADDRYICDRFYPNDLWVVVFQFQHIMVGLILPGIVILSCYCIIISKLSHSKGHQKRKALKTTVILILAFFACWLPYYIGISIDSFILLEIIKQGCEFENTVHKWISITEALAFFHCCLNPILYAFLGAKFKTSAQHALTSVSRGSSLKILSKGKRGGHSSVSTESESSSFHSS
Muscarinic acetylcholine receptor M3, sequence (P20309 whole entry): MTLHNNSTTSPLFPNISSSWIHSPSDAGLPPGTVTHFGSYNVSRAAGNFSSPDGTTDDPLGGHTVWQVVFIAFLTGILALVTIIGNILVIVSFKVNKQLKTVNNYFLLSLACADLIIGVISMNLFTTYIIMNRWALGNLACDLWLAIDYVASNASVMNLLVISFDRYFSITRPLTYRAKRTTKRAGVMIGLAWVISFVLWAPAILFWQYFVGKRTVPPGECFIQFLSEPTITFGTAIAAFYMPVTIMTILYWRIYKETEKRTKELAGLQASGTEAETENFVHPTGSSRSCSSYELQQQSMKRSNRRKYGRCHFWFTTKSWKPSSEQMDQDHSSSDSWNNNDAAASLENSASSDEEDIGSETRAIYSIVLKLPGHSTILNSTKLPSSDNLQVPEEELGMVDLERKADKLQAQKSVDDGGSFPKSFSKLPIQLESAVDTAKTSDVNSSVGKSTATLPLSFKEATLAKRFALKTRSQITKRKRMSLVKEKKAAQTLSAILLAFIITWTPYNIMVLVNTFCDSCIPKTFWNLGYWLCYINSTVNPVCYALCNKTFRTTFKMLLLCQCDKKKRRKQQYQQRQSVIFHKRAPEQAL
Sigma non-opioid intracellular receptor 1, sequence (Q99720 whole entry): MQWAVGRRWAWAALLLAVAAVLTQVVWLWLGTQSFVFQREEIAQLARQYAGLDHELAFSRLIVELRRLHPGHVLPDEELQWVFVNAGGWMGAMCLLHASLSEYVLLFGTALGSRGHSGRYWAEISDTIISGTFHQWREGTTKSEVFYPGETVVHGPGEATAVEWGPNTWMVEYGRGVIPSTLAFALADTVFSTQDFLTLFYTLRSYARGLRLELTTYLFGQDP

What is called IC50 is the concentration that gives 50% inhibition. Regarding `CCCN1C(=O)C(CC(C)C)NC(=O)C12CCN(Cc1ccc(Oc3ccccc3)cc1)CC2` (stereo unspecified), the IC50 was 0.5 µM in [1]; greater than 30 µM in test [2]; greater than 30 µM in test [3]; greater than 30 µM in test [4]; 0.017 µM in test [5]; greater than 30 µM in [6]. Also, the half-inhibitory concentration (IC50) in test [7] was greater than 30 µM. In test [8], the outcome was inactive.

Take `CCCCN1C(=O)C(CC2CCCCC2)NC(=O)C12CCN(Cc1ccc(Oc3ccccc3)cc1)CC2` (stereo unspecified): the IC50 in [1] is 0.17 µM; in test [2], greater than 10 µM; in test [4], greater than 10 µM; in test [5], 0.0061 µM; in test [6], greater than 10 µM; in test [7], greater than 10 µM. Moreover, in [8], the result was inactive.

With `CCCCN1C(=O)C(CC2CCCCC2)NC(=O)C12CCN(Cc1ccc3c(c1)OCCO3)CC2` (stereo unspecified), the IC50 in test [1] is 0.02 µM; in test [2], greater than 10 µM; in [4] it was greater than 10 µM; in [5], 0.0025 µM; in [6], greater than 10 µM; in test [7], greater than 10 µM. Further, the IC50 in test [9] was 2.07 µM; in test [10], 0.183 µM. Moreover, the outcome in [8] was inactive.

For `CCCCN1C(=O)C(CC(C)C)NC(=O)C12CCN(CCCCCCc1ccccc1)CC2` (stereo unspecified), the 50% inhibitory concentration (IC50) in test [1] was 0.27 µM; in [2], greater than 10 µM; in test [3], greater than 10 µM; in test [4], 6.7 µM; in test [5], 0.038 µM; in [6], greater than 10 µM. The concentration for half-maximal inhibition (IC50) in test [7] is greater than 10 µM. Also, the outcome in test [8] was inactive.

Consider `CCCCN1C(=O)C(CC2CCCCC2)NC(=O)C12CCN(Cc1ccc(OC)cc1)CC2` (stereo unspecified), for which the IC50 in [1] was 0.12 µM; in [2], greater than 30 µM; in test [4], greater than 30 µM; in test [5] it was 0.0045 µM; in test [6], greater than 30 µM; in test [7] it was greater than 30 µM. The result in [8] was inactive.

Consider `CCCN1C(=O)[C@H](CC(C)C)NC(=O)C12CCN(CCCCCCc1ccccc1)CC2`, for which the 50% inhibitory concentration (IC50) in [1] is 2 µM; in test [2], greater than 10 µM; in test [3], greater than 10 µM; in [4], greater than 10 µM. The outcome in test [8] was inactive.

Consider `CCCCN1C(=O)C(CC(C)C)NC(=O)C12CCN(Cc1ccccc1)CC2` (stereo unspecified), for which the IC50 in test [1] was 0.9 µM; in test [2] it was greater than 30 µM; in [3] it was greater than 30 µM; in test [4] it was greater than 30 µM; in test [5], 0.56 µM; in [7], greater than 10 µM. Further, the outcome in [8] was inactive.

As to `CCCN1C(=O)[C@@H](CC2CCCCC2)NC(=O)C12CCN(CCCCCCc1ccccc1)CC2`, the concentration for half-maximal inhibition (IC50) is 0.27 µM in test [1]; greater than 10 µM in [2]; greater than 10 µM in test [3]; greater than 10 µM in [4]; 0.86 µM in [5]; greater than 10 µM in test [7]. For the same compound, in test [8], the outcome was inactive.

Turning to `CC(C)C[C@H]1NC(=O)C2(CCN(Cc3ccccc3)CC2)N(Cc2ccccc2)C1=O`, the IC50 in [1] is 7.6 µM; in test [2], greater than 30 µM; in [3] it was greater than 30 µM; in [4], greater than 30 µM. Also, the outcome in test [8] was inactive.

With `CC(C)C[C@@H]1NC(=O)C2(CCN(Cc3ccccc3)CC2)N(Cc2ccccc2)C1=O`, the concentration for half-maximal inhibition (IC50) is 3.2 µM in test [1], greater than 30 µM in test [2], greater than 30 µM in test [3] and greater than 30 µM in [4]. In test [8], the outcome was inactive.

With `CCCCN1C(=O)C(CC(C)C)NC(=O)C12CCN(Cc1ccc(Oc3ccccc3)cc1)CC2` (stereo unspecified), the concentration for half-maximal inhibition (IC50) is 0.12 µM in [1]; greater than 10 µM in test [2]; greater than 10 µM in [4]; 0.083 µM in [5]; greater than 10 µM in test [6]; greater than 10 µM in [7]. The outcome in test [8] was inactive.

In the case of `C=CCOc1ccc(CN2CCC3(CC2)C(=O)NC(CC2CCCCC2)C(=O)N3CCCC)cc1` (stereo unspecified), the IC50 in [1] is 0.05 µM; in test [2], greater than 10 µM; in [4] it was greater than 10 µM; in [5], 0.011 µM; in test [6], greater than 10 µM; in test [7] it was greater than 10 µM. For the same compound, the outcome in [8] was inactive.

Turning to `CCCN1C(=O)[C@@H](CC(C)C)NC(=O)C12CCN(CCCCCCc1ccccc1)CC2`, the IC50 is 3 µM in test [1], greater than 10 µM in test [2], greater than 10 µM in test [3] and greater than 10 µM in [4]. For the same compound, in [8], the outcome was inactive.

Consider `CCCN1C(=O)[C@H](CC2CCCCC2)NC(=O)C12CCN(CCCCCCc1ccccc1)CC2`, for which the IC50 was 0.3 µM in test [1]; greater than 10 µM in [2]; greater than 10 µM in test [3]; greater than 10 µM in [4]; 0.61 µM in test [5]; greater than 10 µM in [7]. Besides, the outcome in test [8] was inactive.

`CCCCN1C(=O)C(CC(C)C)NC(=O)C12CCN(Cc1ccc3c(c1)OCCO3)CC2` (stereo unspecified): the 50% inhibitory concentration (IC50) was 0.17 µM in [1]; greater than 10 µM in [2]; greater than 10 µM in test [4]; 0.02 µM in [5]; greater than 10 µM in test [6]; greater than 10 µM in [7]. In addition, in [8], the outcome was inactive.
